{"source": "ChEMBL document CHEMBL1131626", "about": "(J Med Chem, 1998)", "key": {"[1]": {"biological_target": "T1, Progesterone receptor (Mus musculus) (UniProt Q00175)", "T1 sequence (whole entry)": "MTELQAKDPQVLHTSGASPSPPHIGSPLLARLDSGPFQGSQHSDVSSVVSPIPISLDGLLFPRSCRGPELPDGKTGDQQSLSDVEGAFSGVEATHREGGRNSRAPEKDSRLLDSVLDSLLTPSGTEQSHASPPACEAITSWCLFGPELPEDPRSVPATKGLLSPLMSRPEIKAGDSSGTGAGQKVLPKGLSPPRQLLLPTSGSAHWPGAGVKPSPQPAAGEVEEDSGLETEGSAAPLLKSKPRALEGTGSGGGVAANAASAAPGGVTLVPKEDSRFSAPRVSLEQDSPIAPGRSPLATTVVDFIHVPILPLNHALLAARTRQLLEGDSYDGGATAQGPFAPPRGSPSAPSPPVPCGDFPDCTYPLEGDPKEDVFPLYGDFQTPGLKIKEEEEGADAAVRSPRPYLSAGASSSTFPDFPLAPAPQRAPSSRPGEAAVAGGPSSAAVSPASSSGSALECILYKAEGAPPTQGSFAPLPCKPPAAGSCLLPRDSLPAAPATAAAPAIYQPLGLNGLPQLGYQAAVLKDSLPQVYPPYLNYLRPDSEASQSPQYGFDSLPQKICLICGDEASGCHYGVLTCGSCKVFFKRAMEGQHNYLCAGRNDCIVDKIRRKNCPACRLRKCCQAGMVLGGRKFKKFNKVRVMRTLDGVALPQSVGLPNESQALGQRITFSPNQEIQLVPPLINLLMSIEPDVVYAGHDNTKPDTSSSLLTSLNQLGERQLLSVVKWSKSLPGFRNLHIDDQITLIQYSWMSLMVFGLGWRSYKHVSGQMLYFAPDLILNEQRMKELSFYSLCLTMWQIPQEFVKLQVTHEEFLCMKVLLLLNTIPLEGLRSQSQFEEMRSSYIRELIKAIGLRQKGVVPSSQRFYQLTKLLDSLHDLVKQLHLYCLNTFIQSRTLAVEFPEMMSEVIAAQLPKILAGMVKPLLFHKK", "assay": "Effect on pregnancy in mice as number pregnant/mated at 10 mg/mouse dose with simultaneous 0.5 mg RU-486 dose; out of 10", "format": "functional", "method_in_brief": "(§1)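 Mature virgin ICR mice, 10-12 weeks old, mated overnight; vaginal plug marks day 1. Oral RU486 0.5 mg (~15 mg/kg), alone or with test compound (mg/mouse), on days 2-4. Compounds in ethanol diluted with corn oil, 0.1 mL. Oil controls. Necropsy on day 8 to count corpora lutea and implantation sites and to score pregnancy. Student t-test.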"}, "[2]": {"biological_target": "T1, Progesterone receptor (Mus musculus)", "assay": "Effect on pregnancy in mice as percent pregnant at 30 mg/mouse dose with simultaneous 0.5 mg RU-486 dose", "format": "functional", "method_in_brief": "as §1"}, "[3]": {"biological_target": "T1, Progesterone receptor (Mus musculus)", "assay": "Effect on pregnancy in mice as number pregnant/mated at 3 mg/mouse dose with simultaneous 0.5 mg RU-486 dose; out of 12", "format": "functional", "method_in_brief": "as §1"}, "[4]": {"biological_target": "T1, Progesterone receptor (Mus musculus)", "assay": "Effect on pregnancy in mice as percent pregnant at 1 mg/mouse dose with simultaneous 0.5 mg RU-486 dose", "format": "functional", "method_in_brief": "as §1"}, "[5]": {"biological_target": "T1, Progesterone receptor (Mus musculus)", "assay": "Effect on pregnancy in mice as percent pregnant at 10 mg/mouse dose with simultaneous 0.5 mg RU-486 dose", "format": "functional", "method_in_brief": "as §1"}, "[6]": {"biological_target": "T1, Progesterone receptor (Mus musculus)", "assay": "Effect on pregnancy in mice as implantation at 3 mg/mouse dose with simultaneous 0.5 mg RU-486 dose", "format": "functional", "method_in_brief": "as §1"}, "[7]": {"biological_target": "T1, Progesterone receptor (Mus musculus)", "assay": "Effect on pregnancy in mice as corpora lutea at 3 mg/mouse dose with simultaneous 0.5 mg RU-486 dose", "format": "functional, organism-based", "method_in_brief": "as §1"}, "[8]": {"biological_target": "T1, Progesterone receptor (Mus musculus)", "assay": "Effect on pregnancy in mice as number pregnant/mated at 30 mg/mouse dose with simultaneous 0.5 mg RU-486 dose; out of 10", "format": "functional", "method_in_brief": "as §1"}, "[9]": {"biological_target": "T1, Progesterone receptor (Mus musculus)", "assay": "Effect on pregnancy in mice as corpora lutea at 30 mg/mouse dose with simultaneous 0.5 mg RU-486 dose", "format": "functional, organism-based", "method_in_brief": "as §1"}, "[10]": {"biological_target": "T1, Progesterone receptor (Mus musculus)", "assay": "Effect on pregnancy in mice as corpora lutea at 1 mg/mouse dose with simultaneous 0.5 mg RU-486 dose", "format": "functional, organism-based", "method_in_brief": "as §1"}, "[11]": {"biological_target": "T1, Progesterone receptor (Mus musculus)", "assay": "Effect on pregnancy in mice as implantation at 10 mg/mouse dose with simultaneous 0.5 mg RU-486 dose", "format": "functional", "method_in_brief": "as §1"}, "[12]": {"biological_target": "T1, Progesterone receptor (Mus musculus)", "assay": "Effect on pregnancy in mice as percent pregnant at 3 mg/mouse dose with simultaneous 0.5 mg RU-486 dose", "format": "functional", "method_in_brief": "as §1"}, "[13]": {"biological_target": "T1, Progesterone receptor (Mus musculus)", "assay": "Effect on pregnancy in mice as implantation at 1 mg/mouse dose with simultaneous 0.5 mg RU-486 dose", "format": "functional", "method_in_brief": "as §1"}, "[14]": {"biological_target": "T1, Progesterone receptor (Mus musculus)", "assay": "Effect on pregnancy in mice as implantation at 30 mg/mouse dose with simultaneous 0.5 mg RU-486 dose", "format": "functional", "method_in_brief": "as §1"}, "[15]": {"biological_target": "T1, Progesterone receptor (Mus musculus)", "assay": "Effect on pregnancy in mice as corpora lutea at 10 mg/mouse dose with simultaneous 0.5 mg RU-486 dose", "format": "functional, organism-based", "method_in_brief": "as §1"}, "[16]": {"biological_target": "T1, Progesterone receptor (Mus musculus)", "assay": "Effect on pregnancy in mice as number pregnant/mated at 1 mg/mouse dose with simultaneous 0.5 mg RU-486 dose; out of 10", "format": "functional", "method_in_brief": "as §1"}, "[17]": {"biological_target": "T1, Progesterone receptor (Mus musculus)", "assay": "Effect on pregnancy in mice as number pregnant/mated at 0.5 mg/mouse dose with simultaneous 0.5 mg RU-486 dose; out of 16", "format": "functional", "method_in_brief": "as §1"}, "[18]": {"biological_target": "T1, Progesterone receptor (Mus musculus)", "assay": "Effect on pregnancy in mice as implantation at 0.5 mg/mouse dose with simultaneous 0.5 mg RU-486 dose", "format": "functional", "method_in_brief": "as §1"}, "[19]": {"biological_target": "T1, Progesterone receptor (Mus musculus)", "assay": "Effect on pregnancy in mice as percent pregnant at 0.5 mg/mouse dose with simultaneous 0.5 mg RU-486 dose", "format": "functional", "method_in_brief": "as §1"}, "[20]": {"biological_target": "T1, Progesterone receptor (Mus musculus)", "assay": "Effect on pregnancy in mice as corpora lutea at 0.5 mg/mouse dose with simultaneous 0.5 mg RU-486 dose", "format": "functional, organism-based", "method_in_brief": "as §1"}, "[21]": {"biological_target": "T1, Progesterone receptor (Mus musculus)", "assay": "Effect on pregnancy in mice as number pregnant/mated at 3 mg/mouse dose with simultaneous 0.5 mg RU-486 dose; out of 9", "format": "functional", "method_in_brief": "as §1"}, "[22]": {"biological_target": "T1, Progesterone receptor (Mus musculus)", "assay": "Effect on pregnancy in mice as number pregnant/mated at 1 mg/mouse dose with simultaneous 0.5 mg RU-486 dose; out of 11", "format": "functional", "method_in_brief": "as §1"}}}
{"smiles": "CC#C[C@]1(O)CC[C@H]2[C@@H]3CCC4=CC(=O)CCC4=C3[C@@H](c3ccc(N(C)C)cc3)C[C@@]21C.CC(=O)O[C@]1(C(C)=O)CC[C@H]2[C@@H]3C[C@H](C)C4=CC(=O)CC[C@]4(C)[C@H]3CC[C@@]21C", "values": [{"measurement": "No. pregnant/mated", "setting": "[1]", "result": 1}, {"measurement": "Pregnant", "setting": "[2]", "result": 50, "unit": "%"}, {"measurement": "No. pregnant/mated", "setting": "[3]", "result": 2}, {"measurement": "Pregnant", "setting": "[4]", "result": 10, "unit": "%"}, {"measurement": "Pregnant", "setting": "[5]", "result": 10, "unit": "%"}, {"measurement": "Implants", "setting": "[6]", "result": 2.6}, {"measurement": "Corpora lutea", "setting": "[7]", "result": 13.6}, {"measurement": "No. pregnant/mated", "setting": "[8]", "result": 5}, {"measurement": "Corpora lutea", "setting": "[9]", "result": 10.7}, {"measurement": "Corpora lutea", "setting": "[10]", "result": 11.7}, {"measurement": "Implants", "setting": "[11]", "result": 1.4}, {"measurement": "Pregnant", "setting": "[12]", "result": 16.7, "unit": "%"}, {"measurement": "Implants", "setting": "[13]", "result": 1.2}, {"measurement": "Implants", "setting": "[14]", "result": 6.7}, {"measurement": "Corpora lutea", "setting": "[15]", "result": 12.3}, {"measurement": "No. pregnant/mated", "setting": "[16]", "result": 1}]}
{"smiles": "CC#C[C@]1(O)CC[C@H]2[C@@H]3CCC4=CC(=O)CCC4=C3[C@@H](c3ccc(N(C)C)cc3)C[C@@]21C", "values": [{"measurement": "No. pregnant/mated", "setting": "[17]", "result": 3}, {"measurement": "Implants", "setting": "[18]", "result": 3.3}, {"measurement": "Pregnant", "setting": "[19]", "result": 18.8, "unit": "%"}, {"measurement": "Corpora lutea", "setting": "[20]", "result": 13.4}]}
{"smiles": "CC#C[C@]1(O)CC[C@H]2[C@@H]3CCC4=CC(=O)CCC4=C3[C@@H](c3ccc(N(C)C)cc3)C[C@@]21C.CC1=CC(C)(C)Nc2ccc3c(c21)C(c1cccc(Cl)c1)Oc1ccc(F)cc1-3", "values": [{"measurement": "No. pregnant/mated", "setting": "[21]", "result": 9}, {"measurement": "Pregnant", "setting": "[4]", "result": 91, "unit": "%"}, {"measurement": "No. pregnant/mated", "setting": "[22]", "result": 10}, {"measurement": "Implants", "setting": "[6]", "result": 13.7}, {"measurement": "Corpora lutea", "setting": "[7]", "result": 14.1}, {"measurement": "Corpora lutea", "setting": "[10]", "result": 14.1}, {"measurement": "Pregnant", "setting": "[12]", "result": 100, "unit": "%"}, {"measurement": "Implants", "setting": "[13]", "result": 12}]}
